Experimental data from PMC7613447 (Bioorganic & medicinal chemistry, 2022).
Each block holds one compound with its values, some of them ahead of it. Where a SMILES comes first, the peptide text is derived from it. [ ]: non-standard residue; d: D form. 1Nal = N[C@@H](Cc1cccc2ccccc12)C(=O)O; 2Nal = N[C@@H](Cc1ccc2ccccc2c1)C(=O)O

Tests used:
[1] = target: PP1 (Homo sapiens, UniProt P62136); assay: ALPHA assay, competition with Biotin-PDP2 for the RVxF binding site of His-PP1
In short: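 Competition binding with 200 nM His-PP1 and 67 nM biotin-PDP2 in 50 mM Tris-Cl pH 7.5, 150 mM NaCl, 0.05% Tween 20, 1 mM MnCl₂, 0.1% BSA. Serial dilutions of test compound were added for 60 min at rt. Streptavidin-donor and anti-His-acceptor beads (5 μg/ml final) were then added for 90 min at rt in the dark. Excitation was 680 nm, emission 570 nm. The non-specific control used 22 nM GST(His-biotin).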

[2] = target: PP1 and Inhibitor 2 (Homo sapiens, UniProt P62136); assay: Disruption of the interaction between PP1 and Inhibitor 2; format: biochemical; conditions: for EC50 of the disruption of the interaction between PP1 and Inhibitor 2: starting at 50% inhibition of PP1 with I2, DiFMUP as substrate; for activity in disrupting PP1:I2 (in words): in vitro, Table 1 conditions; for PP1 activity reached (efficacy): maximum of dose-response, around 50% starting inhibition (Supp. Fig. 2E, F)
[3] = tested on: HeLa cells; assay: Calcium release assay, Fluo-4 imaging in intact HeLa cells; format: cell-based; conditions: Fluo-4, Ca^2+-containing imaging buffer
In short: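 HeLa Kyoto cells were grown in low-glucose DMEM with 10% FBS, penicillin/streptomycin and L-glutamine at 37 °C, 5% CO₂, then seeded in chamber slides the day before imaging (~80% confluent). Cells were loaded with 0.5 μM Fluo-4 in HEPES pH 7.4 imaging buffer containing 1.2 mM CaCl₂ for 30 min at rt, then washed. Confocal imaging used ex 488/em 516 nm: 2 min baseline, then 30 min after compound addition. Buffer and a PP1-disrupting peptide served as controls. Responding cells were counted.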

[4] = tested on: PP1 by I2; conditions: starting inhibition of PP1 by I2 of 50%; cited from earlier work

PP1 and Inhibitor 2, sequence (P62136 whole entry): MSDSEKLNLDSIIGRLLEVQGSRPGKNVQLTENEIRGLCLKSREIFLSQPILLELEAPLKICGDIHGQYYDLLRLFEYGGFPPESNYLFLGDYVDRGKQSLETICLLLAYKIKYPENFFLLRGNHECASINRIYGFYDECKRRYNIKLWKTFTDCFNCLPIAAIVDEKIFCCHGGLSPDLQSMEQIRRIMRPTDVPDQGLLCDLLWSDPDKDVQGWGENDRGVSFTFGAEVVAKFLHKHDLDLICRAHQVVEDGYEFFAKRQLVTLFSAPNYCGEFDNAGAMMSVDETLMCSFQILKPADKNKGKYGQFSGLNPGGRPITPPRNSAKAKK
PP1, sequence (P62136 whole entry): as above

Compound: CC(C)[C@H](NC(=O)[C@@H](N)CCCNC(=N)N)C(=O)N[C@H](C(=O)N[C@@H](Cc1ccccc1)C(=O)O)[C@@H](C)O [Compound 1, RVTF] (H-RVTF-OH)
IC50 [1]: 124 µM

Compound: CC[C@H](C)[C@H](NC(=O)[C@@H](N)CCCNC(=N)N)C(=O)N[C@H](C(=O)N[C@@H](Cc1ccccc1)C(=O)O)[C@@H](C)O [Compound 3, RITF] (H-RITF-OH)
EC50 of the disruption of the interaction between PP1 and Inhibitor 2 [2]: Slightly active at 500 μM

Compound: CC(C)C[C@H](NC(=O)[C@@H](N)CCCNC(=N)N)C(=O)N[C@H](C(=O)N[C@@H](Cc1ccccc1)C(=O)O)[C@@H](C)O [Compound 4, RLTF] (H-RLTF-OH)
EC50 of the disruption of the interaction between PP1 and Inhibitor 2 [2]: Slightly active at 500 μM

Compound: CC(C)[C@H](NC(=O)[C@@H](N)CCCNC(=N)N)C(=O)NCC(=O)N[C@@H](Cc1ccccc1)C(=O)O [Compound 6, RVGF] (H-RVGF-OH)
EC50 of the disruption of the interaction between PP1 and Inhibitor 2 [2]: Slightly active at 500 μM

Compound: CC(C)[C@H](NC(=O)[C@@H](NC(=O)[C@@H](N)CCCNC(=N)N)C(C)C)C(=O)N[C@@H](Cc1ccccc1)C(=O)O [Compound 7, RVVF] (H-RVVF-OH)
EC50 of the disruption of the interaction between PP1 and Inhibitor 2 [2]: Slightly active at 500 μM

Compound: CC(C)[C@H](NC(=O)[C@@H](N)CCCNC(=N)N)C(=O)N[C@@H](CCC(=O)O)C(=O)N[C@@H](Cc1ccccc1)C(=O)O [Compound 13, RVEF] (H-RVEF-OH)
EC50 of the disruption of the interaction between PP1 and Inhibitor 2 [2]: Slightly active at 500 μM

activity in disrupting PP1:I2 (in words) [2]: inactive
Compound: CC(C)[C@H](NC(=O)[C@@H](NC(=O)[C@@H](N)Cc1ccccc1)[C@@H](C)O)C(=O)N[C@@H](CCCNC(=N)N)C(=O)O [Compound 25, FTVR] (H-FTVR-OH)

Compound: CC(C)[C@@H](NC(=O)[C@@H](Cc1c[nH]cn1)NC(=O)[C@H](N)Cc1ccccc1)C(=O)N[C@H](CCCNC(=N)N)C(=O)O [Compound 27, dFdHdVdR]
EC50 of the disruption of the interaction between PP1 and Inhibitor 2 [2]: Slightly active at 500 μM

activity in disrupting PP1:I2 (in words) [2]: inactive
Compound: CC(=O)N[C@@H](CCCNC(=N)N)C(=O)N[C@H](C(=O)N[C@H](C(=O)N[C@@H](Cc1ccccc1)C(=O)O)[C@@H](C)O)C(C)C [Compound 28, Ac-RVTF] (Ac-RVTF-OH)

PP1 activity reached (efficacy) [2]: around 80%
Compound: CC(C)[C@H](NC(=O)[C@H](CCCNC(=N)N)NC(=O)[C@@H](N)CCCCN)C(=O)N[C@@H](Cc1c[nH]cn1)C(=O)N[C@@H](Cc1cccc2ccccc12)C(N)=O [Compound 48, KRVH-(1-NaI)-NH2] (H-KRVH[1Nal]-NH2)

PP1 activity reached (efficacy) [2]: around 80%
Compound: CC(C)[C@H](NC(=O)[C@H](CCCNC(=N)N)NC(=O)[C@@H](N)CCCCN)C(=O)N[C@@H](Cc1c[nH]cn1)C(=O)N[C@@H](Cc1ccc2ccccc2c1)C(N)=O [Compound 49, KRVH-(2-NaI)-NH2] (H-KRVH[2Nal]-NH2)

Compound: Ac-KRVHF-NH2 [Compound 34, Ac-KRVHF-NH2]
calcium spiking in living HeLa cells (in words) [3]: inactive

Compound: RKIQFT
EC50 [4]: 54 µM
